Converted amounts (≈) assume the structure as drawn. The source made the active and inactive calls.

The subject of series [1] is Rattus norvegicus. The experiment in a line: Decrease in restrained-stress induced ATCH release in plasma of Sprague-Dawley rat at 10 mg/kg, po pretreated with compound for 1 hr by radioimmunoassay. The format is functional, organism-based. The arrangement: dose 10 mg/kg. Put shortly: (§1)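 Rats were dosed orally 1 h before a 10 min period of physical restraint, across a 1–30 mg/kg range. The read-out was plasma ACTH, compared against vehicle-treated stressed and unstressed rats.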

Series [2] concerns the target Corticotropin-releasing factor receptor 1 (Rattus norvegicus, UniProt P35353). Description: Displacement of [125I]-sauvagine from rat CRF-1 receptor expressed in rat cortical membrane after 2 hrs by scintillation counting. The format is cell membranes. A digest of the protocol: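 Displacement of [125I]-sauvagine binding from rat cortical membrane homogenate with increasing compound concentrations; Ki derived.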
(In general: In a radioligand displacement assay an active substance lowers the binding of a labelled ligand.)

In series [3] the test system is Rattus norvegicus. Description: Ex vivo CRF-1 receptor occupancy in po dosed rat cortical homogenate assessed as inhibition of [I125]-sauvagine binding pretreated for 3 hrs. The format is functional, organism-based. A digest of the protocol: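 Rats dosed orally at 1, 3 and 10 mg/kg; cortex taken at 3 h for ex vivo binding. Specific [125I]-sauvagine binding compared with vehicle-treated rats to give ex vivo ID50.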

Series [4] deals with Rattus norvegicus. The experiment in a line: Decrease in restrained-stress induced ATCH release in plasma of Sprague-Dawley rat at 3 mg/kg, po pretreated with compound for 1 hr by radioimmunoassay. The class given is functional, organism-based. The arrangement: dose 3 mg/kg. Put shortly: as §1
The test system of series [5] is Rattus norvegicus. Description: Antihyperlocomotion activity in Wistar rat assessed as decrease in CRF-induced hyperlocomotion at 10 mg/kg, po administered 1 hr before CRF challenge measured after 1 hr. The class given is functional, organism-based. Further details: dose 10 mg/kg. Put shortly:
(§2)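 Oral dosing in rats 1 h before an ICV CRF challenge of 0.3 μg, across a 1–30 mg/kg range. The read-out was locomotor movement time, compared against TPGS-vehicle rats given CRF and rats given vehicle without CRF.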

Series [6] deals with Rattus norvegicus. The experiment in a line: Antihyperlocomotion activity in Wistar rat assessed as decrease in CRF-induced hyperlocomotion at 3 mg/kg, po administered 1 hr before CRF challenge measured after 1 hr. Further details: dose 3 mg/kg. The class given is functional, organism-based. Put shortly: as §2
The nature of series [7]: Ratio of drug level in brain to plasma of rat at 5 mg/kg, po. The format is ADME, organism-based. Further details: dose 5 mg/kg, route oral. The following applies: read-out: BPR. Put shortly:
(§3)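 Rat pharmacokinetics: compounds given iv (1 or 3 mg/kg) and po (5 or 10 mg/kg) in 2% Vitamin E TPGS (tocopheryl polyethylene glycol 1000 succinate). Plasma sampled over 24 h for Cmax, Tmax, AUC0–24 h, T1/2, clearance, Vss and oral bioavailability. Brain to plasma ratio also measured.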

Series [8] can be described thus: Half life in rat microsomes. The format is ADME, Microsome. A digest of the protocol: (§4)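 Stability in human or rat liver microsomes; half-life (T1/2, min) of compound turnover reported.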
A short description of series [9]: Half life in human microsomes. The class given is ADME, Microsome. A digest of the protocol:
as §4

The nature of series [10]: Clearance in rat at 5 mg/kg, po. The format is ADME, organism-based. Further details: dose 5 mg/kg, route oral. The settings on record: in vivo.
For series [11], the system named is Rattus norvegicus. The experiment in a line: Volume of distribution at steady state in rat at 5 mg/kg, po. Further details: dose 5 mg/kg, route oral. The settings on record: in vivo. The class given is ADME, organism-based. Put shortly:
as §3

Series [12] can be described thus: Half life in rat at 3 mg/kg, iv. The format is ADME, organism-based. The settings on record: in vivo. The arrangement: dose 3 mg/kg, route intravenous. Put shortly:
(§5)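 Rat PK, intravenous arm of a paired iv/po study. Dosed in 2% Vitamin E TPGS (tocopheryl polyethylene glycol 1000 succinate). Parameters derived from plasma: Cmax, AUC0–24 h, terminal T1/2.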

Series [13] is described as follows: AUC (0 to 24 hrs) in rat at 5 mg/kg, po. The class given is ADME, organism-based. Further details: time < 24 hr, dose 5 mg/kg, route oral. The settings on record: plasma.
The nature of series [14]: Oral bioavailability in rat at 5 mg/kg. The settings on record: in vivo. The class given is ADME, organism-based. A digest of the protocol: as §3
Series [15] is described as follows: Clearance in rat at 3 mg/kg, iv. The format is ADME, organism-based. Further details: dose 3 mg/kg, route intravenous. The following applies: in vivo. Put shortly:
(§6)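 Rat PK with paired iv and oral dosing, vehicle 2% Vitamin E TPGS. Clearance and Vss from the iv arm; oral bioavailability F from comparing exposure after oral and iv doses.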

Series [16] in a line: Volume of distribution at steady state in rat at 3 mg/kg, iv. The class given is ADME, organism-based. Further details: dose 3 mg/kg, route intravenous. The following applies: in vivo, read-out: Vdss. A digest of the protocol:
as §3

A short description of series [17]: Tmax in rat at 5 mg/kg, po. The settings on record: in vivo. The format is ADME, organism-based. The arrangement: dose 5 mg/kg, route oral. A digest of the protocol: as §3
Series [18] is described as follows: Cmax in rat at 5 mg/kg, po. Further details: dose 5 mg/kg, route oral. The format is ADME, organism-based. The following applies: in vivo.
Series [19] in a line: Cmax in rat at 3 mg/kg, iv. The class given is ADME, organism-based. Further details: dose 3 mg/kg, route intravenous. The settings on record: in vivo. Put shortly:
as §5

A short description of series [20]: Bioavailability in rat at 3 mg/kg, […]. The following applies: in vivo. The class given is ADME, organism-based. Put shortly: as §6
The nature of series [21]: Ratio of drug level in brain to plasma of rat at 3 mg/kg, iv. The following applies: read-out: BPR. The class given is ADME, organism-based. The arrangement: dose 3 mg/kg, route intravenous. A digest of the protocol: as §3
Series [22] in a line: Tmax in rat at 3 mg/kg, iv. The format is ADME, organism-based. The arrangement: dose 3 mg/kg, route intravenous. The following applies: in vivo. Put shortly: as §3
Series [23] can be described thus: Half life in rat at 5 mg/kg, po. The format is ADME, organism-based. The arrangement: dose 5 mg/kg, route oral. The settings on record: in vivo.
For series [24], the target named is T1, Corticotropin-releasing factor receptor 1 (Homo sapiens, UniProt P34998).
T1 sequence (P34998 whole entry): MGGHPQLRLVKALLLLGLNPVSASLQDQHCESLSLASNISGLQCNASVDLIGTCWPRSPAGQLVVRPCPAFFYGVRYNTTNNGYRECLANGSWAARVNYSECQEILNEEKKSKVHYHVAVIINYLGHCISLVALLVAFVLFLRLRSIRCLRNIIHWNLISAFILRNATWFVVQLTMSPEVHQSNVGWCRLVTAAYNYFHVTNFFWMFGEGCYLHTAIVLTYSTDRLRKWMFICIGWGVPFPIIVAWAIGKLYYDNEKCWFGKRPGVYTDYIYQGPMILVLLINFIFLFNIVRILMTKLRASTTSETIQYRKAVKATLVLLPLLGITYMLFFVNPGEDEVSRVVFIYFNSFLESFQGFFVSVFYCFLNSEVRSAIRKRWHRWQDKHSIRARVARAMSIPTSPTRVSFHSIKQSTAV
Description: Displacement of [125I]-sauvagine from human CRF-1 receptor expressed in human IMR-32 cells after 2 hrs by scintillation counting. The format is cell-based. A digest of the protocol: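 Competition binding against 125I-sauvagine on membrane preparations from IMR-32 human neuroblastoma cells, which express CRF-1 endogenously. Modified from a published method.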

The nature of series [25]: AUC (0 to 24 hrs) in rat at 3 mg/kg, iv. The class given is ADME, organism-based. The arrangement: time < 24 hr, dose 3 mg/kg, route intravenous. The settings on record: plasma. Put shortly:
as §5

Series [26] can be described thus: Drug uptake in rat adipose tissue assessed as radioactivity of labeled compound. The settings on record: in vivo. The class given is ADME, tissue-based.
The nature of series [27]: Oral bioavailability in rat. The format is ADME, organism-based. The settings on record: in vivo. Put shortly:
as §3

Corticotropin-releasing factor receptor 1 (Rattus norvegicus, UniProt P35353), sequence (P35353 whole entry): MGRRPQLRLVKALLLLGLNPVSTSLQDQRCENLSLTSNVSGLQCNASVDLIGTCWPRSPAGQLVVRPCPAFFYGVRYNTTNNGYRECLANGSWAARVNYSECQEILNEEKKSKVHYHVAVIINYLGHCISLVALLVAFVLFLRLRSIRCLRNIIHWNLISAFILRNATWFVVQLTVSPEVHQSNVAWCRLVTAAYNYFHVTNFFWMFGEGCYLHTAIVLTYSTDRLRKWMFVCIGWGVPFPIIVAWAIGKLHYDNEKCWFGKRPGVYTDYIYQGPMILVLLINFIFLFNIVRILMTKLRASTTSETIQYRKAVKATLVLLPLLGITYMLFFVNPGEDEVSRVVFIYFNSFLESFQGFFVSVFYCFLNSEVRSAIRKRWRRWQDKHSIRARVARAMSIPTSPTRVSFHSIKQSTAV

The term Ki denotes the dissociation constant of the complex between target and ligand, obtained from inhibition or displacement. Low values mean higher affinity, high ones lower affinity. Usually IC50 stands for the point on the concentration scale where inhibition reaches its midpoint. For the compound `CCCN(CCC)c1cc(C)nc2c(-c3cnc(N(C)C)cc3C)c(C)nn12`, the result with Rattus norvegicus [1], with Rattus norvegicus [4], in the series on Rattus norvegicus [5] and with Rattus norvegicus [6] was Active. This compound also returned a Ki in [2] of 3.8 nM. Moreover, in the series on Rattus norvegicus [3], the IC50 is 0.074 µg/mL (≈ 0.194 µM). In addition, the ED50 in the series with Rattus norvegicus [3] (po, read-out: ID50 (the source's name)) came to 7.2 mg/kg.

One may read the half-life as the time needed for the level to fall by half in the phase considered. Lower therefore signals rapid decline. What is called CL/F is clearance divided by bioavailability, as obtained after extravascular dosing. As usually defined, the AUC(0-t) is exposure summed from dosing to a finite time, without extrapolation to infinity. The low end stands for less exposure, the high end for more exposure. A word on the bioavailability: it is dose-corrected exposure relative to a reference, in per cent. Read a low bioavailability as little systemic uptake. As usually defined, the clearance is the rate of elimination divided by the concentration. Read a high clearance as a high capacity for elimination. By Tmax is commonly meant the time at which the peak concentration occurs. The Cmax is the maximum level reached in the sampled fluid or tissue. Regarding `CCc1nc(-c2ccc(Cl)cc2Cl)c(CC)nc1NC(CC)CC`, the Kp in series [7] and in series [21] was 2.5 each time. Further, the half-life in series [8] is 4.2 min; in [9], 0.283 h; in series [12], 4.9 h; in series [23] it was 4.9 h. Besides, the CL/F in series [10] was 16 mL/min/kg. In the series with Rattus norvegicus [11], this compound came in with a Vdss of 6.5 L/kg. For the same compound, the area under the curve AUC(0-t) at 24 h in [13] and in series [25] was 4310 ng·h/mL each time. For the same compound, the bioavailability in [14] and in series [20] was 83% each time. The clearance in [15] came out at 16 mL/min/kg. The Vd in series [16] turned out to be 6.5 L/kg. Further, the Tmax in [17] and in series [22] was 1.3 h in each case. Moreover, the Cmax in [18] and in series [19] was 627 ng/mL throughout. In addition, the affinity in [24], expressed as Ki, was 4.1 nM.

Consider `CCC(CC)Nc1nc(C)c(-c2ccc(OC(F)(F)F)cc2O[14CH3])nc1OC`, for which, in series [26], the Drug uptake entry is given as “Active”.

`CCC(CC)Oc1c(C)nc(-c2c(OC)cc(Cl)cc2OC)nc1OC` returned a bioavailability in [27] of 6%.

(Values after ChEMBL document CHEMBL1806459, “Discovery of N-(1-ethylpropyl)-[3-methoxy-5-(2-methoxy-4-trifluoromethoxyphenyl)-6-methyl-pyrazin-2-yl]amine 59 (NGD 98-2): an orally active corticotropin releasing factor-1 (CRF-1) receptor antagonist” (J Med Chem, 2011).)
